Reference: ChEMBL document CHEMBL1152285 (Bioorg Med Chem Lett, 2008)
Active and inactive are the calls of the source. The rule behind the calls is not given here.

Tests used:
[1] = Stability in human HCT116 cells S9 fraction by LCMS/MS in presence of NADPH; format: ADME, subcellular
How it was run: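 S9 at 1 mg/ml with 1 mM NADPH plus a regenerating system, 37 °C with low shaking. Stopped with 1N HCl, centrifuged, supernatant diluted with acetonitrile containing internal standard, analysed by LCMS/MS.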

Histone deacetylase 1 = Histone deacetylase 1 (Homo sapiens, UniProt Q13547); experiment: Inhibition of HDAC1 purified from HEK293 cells by Western blot; format: cell-free
Chain of Histone deacetylase 1 (Q13547 whole entry, the tested form may be a part): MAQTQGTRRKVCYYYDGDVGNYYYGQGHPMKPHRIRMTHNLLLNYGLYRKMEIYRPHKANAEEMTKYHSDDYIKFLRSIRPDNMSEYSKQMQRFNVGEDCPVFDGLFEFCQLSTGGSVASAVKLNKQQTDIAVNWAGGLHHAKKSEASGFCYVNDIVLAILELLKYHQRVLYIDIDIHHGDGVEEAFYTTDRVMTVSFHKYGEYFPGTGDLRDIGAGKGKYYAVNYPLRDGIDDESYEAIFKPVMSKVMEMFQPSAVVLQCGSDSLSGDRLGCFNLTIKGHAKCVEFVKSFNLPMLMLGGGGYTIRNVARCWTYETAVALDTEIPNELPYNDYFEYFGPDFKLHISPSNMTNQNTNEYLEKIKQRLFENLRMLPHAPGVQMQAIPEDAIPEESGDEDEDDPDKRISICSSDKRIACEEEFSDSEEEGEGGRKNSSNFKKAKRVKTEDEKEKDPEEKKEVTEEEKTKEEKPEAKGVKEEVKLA

[2] = Inhibition of histidine-tagged HDAC4 wild type catalytic domain purified from Escherichia coli after 10 mins
How it was run: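 His-tagged HDAC4 catalytic domain (653-1084) expressed in E. coli. Trifluoroacetamide substrate then added for 1 h at 37 °C. Stopped with developer/TSA; fluorescence read at ex 360/em 460. IC50 values are means of >2 experiments.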

[3] = target: T1, Histone deacetylase (Homo sapiens) (UniProt Q13547+O15379+Q9UBN7+Q92769+Q9UQL6+Q8WUI4+Q9BY41+Q96DB2+P56524+Q9UKV0+Q969S8); experiment: Inhibition of HDAC in human HCT116 cells assessed as alpha-tubulin deacetylation up to 10 uM after 24 hrs; format: cell-based; details: HCT-116
How it was run: (§1)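 HCT116 cells treated 24 h. Alpha-tubulin acetylation measured, with the signal from 10 µM SAHA taken as 100% activation. Values are means of >2 experiments.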

[4] = target: T2, Protein deacetylase HDAC6 (Homo sapiens, UniProt Q9UBN7); experiment: Inhibition of HDAC6 purified from HEK293 cells by Western blot; format: cell-free
T2 sequence (Q9UBN7 whole entry): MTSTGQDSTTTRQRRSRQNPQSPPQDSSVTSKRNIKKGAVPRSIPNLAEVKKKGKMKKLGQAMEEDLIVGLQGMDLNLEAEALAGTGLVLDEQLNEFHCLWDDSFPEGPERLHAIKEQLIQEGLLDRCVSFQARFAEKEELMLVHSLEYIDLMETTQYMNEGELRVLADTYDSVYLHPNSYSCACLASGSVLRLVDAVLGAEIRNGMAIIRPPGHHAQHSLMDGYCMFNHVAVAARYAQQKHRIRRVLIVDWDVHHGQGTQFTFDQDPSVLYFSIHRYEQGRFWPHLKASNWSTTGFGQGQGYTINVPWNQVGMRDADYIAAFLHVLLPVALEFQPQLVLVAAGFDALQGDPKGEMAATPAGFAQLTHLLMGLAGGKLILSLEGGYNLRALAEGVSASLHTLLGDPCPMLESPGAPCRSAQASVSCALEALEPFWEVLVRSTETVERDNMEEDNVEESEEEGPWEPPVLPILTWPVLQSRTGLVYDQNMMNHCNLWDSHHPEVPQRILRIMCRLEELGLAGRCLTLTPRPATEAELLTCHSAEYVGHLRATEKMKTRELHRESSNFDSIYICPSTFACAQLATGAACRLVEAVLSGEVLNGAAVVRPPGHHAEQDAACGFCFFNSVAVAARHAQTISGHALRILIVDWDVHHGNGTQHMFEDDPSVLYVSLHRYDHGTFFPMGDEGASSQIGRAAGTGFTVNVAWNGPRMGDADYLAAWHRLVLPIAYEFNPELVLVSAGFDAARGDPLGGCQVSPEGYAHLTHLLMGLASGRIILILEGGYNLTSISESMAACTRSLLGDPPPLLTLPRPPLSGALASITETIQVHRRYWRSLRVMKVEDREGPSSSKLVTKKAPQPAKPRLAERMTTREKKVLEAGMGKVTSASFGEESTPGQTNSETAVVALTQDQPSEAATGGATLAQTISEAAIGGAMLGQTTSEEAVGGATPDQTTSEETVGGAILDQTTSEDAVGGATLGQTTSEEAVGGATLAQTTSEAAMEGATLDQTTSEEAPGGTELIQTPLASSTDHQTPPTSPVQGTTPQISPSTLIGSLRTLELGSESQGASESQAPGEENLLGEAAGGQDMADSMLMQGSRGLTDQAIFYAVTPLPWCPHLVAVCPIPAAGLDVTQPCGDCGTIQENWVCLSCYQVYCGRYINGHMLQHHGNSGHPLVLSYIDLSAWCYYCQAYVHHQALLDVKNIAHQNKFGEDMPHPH

Histone deacetylase 3 = Histone deacetylase 3 (Homo sapiens, UniProt O15379); experiment: Inhibition of HDAC3 purified from HEK293 cells by Western blot; format: cell-free
Chain of Histone deacetylase 3 (O15379 whole entry): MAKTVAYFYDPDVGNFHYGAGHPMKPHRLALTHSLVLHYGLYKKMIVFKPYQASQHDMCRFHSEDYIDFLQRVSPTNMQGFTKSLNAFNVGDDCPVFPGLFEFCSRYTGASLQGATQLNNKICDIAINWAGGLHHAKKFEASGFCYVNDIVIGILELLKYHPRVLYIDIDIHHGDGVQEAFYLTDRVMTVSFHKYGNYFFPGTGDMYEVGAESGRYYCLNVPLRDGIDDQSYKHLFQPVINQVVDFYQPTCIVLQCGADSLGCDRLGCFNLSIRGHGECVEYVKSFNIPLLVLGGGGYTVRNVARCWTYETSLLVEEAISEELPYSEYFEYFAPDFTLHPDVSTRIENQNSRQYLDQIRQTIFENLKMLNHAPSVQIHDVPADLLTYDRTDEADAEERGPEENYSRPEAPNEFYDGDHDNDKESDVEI

Histone deacetylase [5] = experiment: Inhibition of HDAC in human HCT116 cells assessed as alpha-tubulin deacetylation; format: cell-based; details: hct-116; how it was run: as §1
Hepatocyte = experiment: Toxicity in human hepatocytes by MTS assay; format: cell-based
[6] = target: T1, Histone deacetylase (Homo sapiens); experiment: Inhibition of HDAC in human HCT116 cells assessed as alpha-tubulin deacetylation at 50 uM after 24 hrs relative to 10 uM SAHA; format: cell-based; details: HCT-116; how it was run: as §1
Cytochrome P450 2C9 [7] = target: T3, Cytochrome P450 2C9 (Homo sapiens, UniProt P11712); experiment: Inhibition of CYP2C9 in human liver microsomes; format: ADME, Microsome
T3 sequence (P11712 whole entry): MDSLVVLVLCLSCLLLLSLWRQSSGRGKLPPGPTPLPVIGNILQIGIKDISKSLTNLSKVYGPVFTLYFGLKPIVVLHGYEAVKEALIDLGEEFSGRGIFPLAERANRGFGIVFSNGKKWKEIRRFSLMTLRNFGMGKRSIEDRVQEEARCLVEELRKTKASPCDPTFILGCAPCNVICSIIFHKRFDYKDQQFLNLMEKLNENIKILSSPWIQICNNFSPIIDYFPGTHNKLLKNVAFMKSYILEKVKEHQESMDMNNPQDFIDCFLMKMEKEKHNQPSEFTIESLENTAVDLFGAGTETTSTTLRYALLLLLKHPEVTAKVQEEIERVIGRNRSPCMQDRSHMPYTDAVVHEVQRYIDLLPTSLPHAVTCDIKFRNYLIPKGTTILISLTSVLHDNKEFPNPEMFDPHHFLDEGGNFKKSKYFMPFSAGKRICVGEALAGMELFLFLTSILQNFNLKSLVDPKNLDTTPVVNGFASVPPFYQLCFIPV
How it was run: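 Human liver microsomes. Read-out is tritium released as tritiated water on CYP2C9-mediated 4'-hydroxylation of diclofenac tritiated at the 4' position. IC50 values are means of >2 experiments.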

Cytochrome P450 2C9 [8] = target: T3, Cytochrome P450 2C9; experiment: Inhibition of CYP2C9 in human hepatocytes in presence of 10% fetal bovine serum; format: ADME, cell-based, Hepatocyte
How it was run: (§2)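 Human hepatocytes. Read-out is CYP2C9-mediated 4'-hydroxylation of 4'-tritiated diclofenac, measured as tritiated water. Run without serum and with 10% FBS added. IC50 values are means of >2 experiments.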

Cytochrome P450 2C9 [9] = target: T3, Cytochrome P450 2C9; experiment: Inhibition of CYP2C9 in human hepatocytes; format: ADME, cell-based, Hepatocyte; how it was run: as §2
[10] = target: T1, Histone deacetylase (Homo sapiens); details: HCT-116, 50 uM
[11] = Stability in human HCT116 cells by LCMS/MS in presence of 10% fetal bovine serum; format: ADME, cell-based, HCT-116
How it was run: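 Compounds at 1 and 5 µM incubated with HCT116 cells in medium with 10% FBS for up to 24 h. Aliquots taken over time and analysed by LCMS/MS. A cell-free medium control was run. Half-life was derived.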

[12] = target: T1, Histone deacetylase (Homo sapiens); details: HCT-116, 25 uM
Histone deacetylase [13] = experiment: Inhibition of HDAC in human HCT116 cells assessed as histone H3 deacetylation; format: cell-based; details: hct-116
[14] = target: T1, Histone deacetylase (Homo sapiens); experiment: Inhibition of HDAC in human HCT116 cells assessed as histone H3 deacetylation up to 10 uM; format: cell-based; details: HCT-116
[15] = Toxicity in human […] by MTS assay

Compound	half-life [1] [h]	IC50 (Histone deacetylase 1) [nM]	IC50 [2] [nM]	IC50 [4] [nM]	IC50 (Histone deacetylase 3) [nM]	Activity (Hepatocyte)	IC50 (Cytochrome P450 2C9 [7]) [nM]	IC50 (Cytochrome P450 2C9 [9]) [nM]	half-life [11] [h]	other results
O=C(NCc1ccccc1Cl)c1ccc(C(=O)C(F)(F)F)s1	0.25	550	100	190	–	–	–	–	–	Activity [3]: inactive
O=C(NCC1CCCCC1)c1ccc(C(=O)C(F)(F)F)cn1	> 2	–	–	3320	–	–	–	–	–	–
O=C(c1ccc(C(=O)C(F)(F)F)s1)N1CCc2ccccc21	–	1300	150	130	1400	–	–	–	–	–
Cc1noc(-c2ccc(C(=O)C(F)(F)F)s2)n1	> 2	–	75	–	–	–	–	–	–	EC50 (Histone deacetylase [5]): 6500 nM
O=C(c1ccc(C(=O)C(F)(F)F)[nH]1)N1CCc2ccccc21	0.25	–	–	580	–	–	–	–	–	–
COc1cccc(N2CCN(C(=O)c3ccc(C(=O)C(F)(F)F)s3)CC2)c1	–	–	480	170	–	Non-toxic	5000	8000	–	inhibition [6]: 50%; IC50 (Cytochrome P450 2C9 [8]): 8000 nM
CN(Cc1ccc2nccnc2c1)C(=O)c1ccc(C(=O)C(F)(F)F)s1	0.333	–	100	–	–	–	–	–	3.5	inhibition [10]: 40%; EC50 (Histone deacetylase [5]): 12000 nM
O=C(c1ccc(C(=O)C(F)(F)F)s1)N1CCn2c(-c3ccccc3)cnc2C1	–	4700	300	–	> 5000	–	–	–	–	–
CC(NC(=O)c1ccc(C(=O)C(F)(F)F)s1)c1cccc2ccccc12 (stereo not drawn)	–	830	170	360	840	Non-toxic	1400	11000	3	inhibition [12]: 50%; IC50 (Cytochrome P450 2C9 [8]): 17000 nM
CC(NC(=O)c1ccc(C(=O)C(F)(F)F)s1)c1ccncc1 (stereo not drawn)	–	1600	90	260	1500	Non-toxic	13000	10000	5	EC50 (Histone deacetylase [13]): > 35000 nM; EC50 (Histone deacetylase [5]): 10000 nM; IC50 (Cytochrome P450 2C9 [8]): 3000 nM
COc1ccc(Cl)cc1N1CCN(C(=O)c2ccc(C(=O)C(F)(F)F)s2)CC1	–	4400	530	175	> 10000	Non-toxic	1800	1800	2	Activity [14]: inactive; Activity [3]: inactive; Activity [15]: Non-toxic
O=C(c1ncc(C(=O)C(F)(F)F)s1)N1CCc2ccccc21	0.333	1600	13	410	–	–	–	–	–	Activity [3]: inactive
O=C(c1ccc(C(=O)C(F)(F)F)s1)N1CCC(c2nnc(-c3ccccc3)o2)CC1	–	1300	70	160	2800	Non-toxic	8000	8000	2	IC50 (Cytochrome P450 2C9 [8]): 5000 nM
C[C@H](NC(=O)c1ccc(C(=O)C(F)(F)F)s1)c1ccccc1	–	5000	170	150	–	–	–	–	–	–
CN(Cc1ccccc1)C(=O)c1ccc(C(=O)C(F)(F)F)s1	–	890	510	–	560	–	–	–	–	–
